Source: ChEMBL document CHEMBL1132292, “Potentiation of cADPR-induced Ca(2+)-release by methylxanthine analogues” (1999)

Columns and labels:
Lytechinus pictus [1] = test: Calcium release in sea urchin egg homogenate at 2 mM as percent of 1 mM caffeine effect
Lytechinus pictus [2] = test: Percent of 1 mM Caffeine effect to release [Ca2+] at 1 mM in sea urchin egg homogenate
[3] = Compound was screened for their ability to potentiate [Ca2+] release induced by cADRP(an endogenous modulator of ryanodine receptor) in sea urchin egg homogenates at a concentration of 2 mM; type: functional, tissue-based
Outline: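 Lytechinus pictus egg homogenate (2.5%, from 50% stocks), Ca2+-loaded 3 h at room temperature in Glu-IM (pH 7.2) with 0.5 mM ATP, phosphocreatine/creatine phosphokinase, oligomycin, antimycin, azide and 3 μM fluo-3. Fluo-3 fluorescence (ex 490/em 535 nm) read at 17 °C. Methylxanthine at 2 mM added 1 min before a daily-chosen, slightly active cADPR concentration. Caffeine run daily as standard.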

[4] = compound was screened for their ability to potentiate [Ca2+] release induced by cADRP(an endogenous modulator of ryanodine receptor) in sea urchin egg homogenates at a concentration 2 mM; type: functional, tissue-based
Outline: (§1)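 Lytechinus pictus egg homogenate (2.5%, from 50% stocks) in Glu-IM (pH 7.2, Hepes). It was Ca2+-loaded for 3 h at room temperature with 0.5 mM ATP, creatine kinase/phosphocreatine, oligomycin, antimycin, azide and 3 μM fluo-3. Fluo-3 fluorescence (ex 490/em 535 nm) was read at 17 °C. Methylxanthine was added 1 min before a slightly releasing cADPR concentration chosen from each experiment's cADPR concentration–response curve. Caffeine was run daily as standard.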

[5] = compound was screened for their ability to potentiate [Ca2+] release induced by cADRP(an endogenous modulator of ryanodine receptor) in sea urchin egg homogenates at a concentration 1 mM; type: functional, tissue-based
Outline: as §1

[6] = Calcium release at 2 mM as percent of 1 mM caffeine effect

Row | SMILES | Activity (Lytechinus pictus [1]) [%] | further results
1 | CC(=O)CCCCCn1c(=O)c2c(ncn2C)n(C)c1=O | 96 | 
2 | CC(=O)CCCCCn1c(=O)c2c(ncn2CCCC(C)=O)n(C)c1=O | 38 | 
3 | CC(O)CCCCCCn1cnc2c1c(=O)n(C)c(=O)n2C (stereo not drawn) |  | Activity (Lytechinus pictus [2]): 98%
4 | CC(O)Cn1c(=O)c2c(ncn2C)n(C)c1=O (stereo not drawn) [PROTHEOBROMINE] | 83 | 
5 | Cn1c(=O)c2c(ncn2CCCCCc2ccccc2)n(C)c1=O | 70 | 
6 | CC(=O)CCn1cnc2c1c(=O)n(C)c(=O)n2C | 97 | 
7 | CCOC(=O)Cn1cnc2c1c(=O)n(C)c(=O)n2C |  | Activity (Lytechinus pictus [2]): 87%
8 | CC(=O)Cn1c(=O)c2c(ncn2CC(C)=O)n(C)c1=O | 17 | 
9 | O=c1[nH]c(=O)c2nc[nH]c2[nH]1 |  | Potentiation [3]: 41%
10 | Cn1c(=O)c2nc[nH]c2n(C)c1=O.O [THEOPHYLLINE] | 106 | 
11 | CC(=O)CCCCCCn1cnc2c1c(=O)n(C)c(=O)n2C | 112 | 
12 | Cn1c(=O)c2c(ncn2CCCCO)n(C)c1=O | 81 | 
13 | CC(O)CCCn1c(=O)c2c(ncn2C)n(C)c1=O (stereo not drawn) | 59 | 
14 | CC(=O)CCCCCn1cnc2c1c(=O)n(C)c(=O)n2C | 107 | 
15 | Cn1c(=O)c2[nH]cnc2n(C)c1=O |  | Potentiation [3]: 95.3%
16 | Cn1c(=O)c2c(ncn2CCCCCCO)n(C)c1=O |  | Activity (Lytechinus pictus [2]): 97%
17 | CCOC(=O)CCCCCn1c(=O)c2c(ncn2C)n(C)c1=O |  | Activity (Lytechinus pictus [2]): 103%
18 | CC(=O)CCCCn1cnc2c1c(=O)n(C)c(=O)n2C [LOMIFYLLINE] | 65 | 
19 | CC(O)CCCCCn1c(=O)c2c(ncn2C)n(C)c1=O (stereo not drawn) | 54 | 
20 | CC(O)CCCn1cnc2c1c(=O)n(C)c(=O)n2C (stereo not drawn) | 82 | 
21 | C#CCn1c(=O)c2c(ncn2CCCCCCC(C)=O)n(C)c1=O |  | Activity (Lytechinus pictus [2]): 98%

Row | SMILES | Activity (Lytechinus pictus [1]) [%] | further results
22 | Cn1c(=O)c2c(ncn2CC(=O)O)n(C)c1=O [ACEFYLLINE] |  | Activity (Lytechinus pictus [2]): 1.4%
23 | CC(=O)CCCn1c(=O)c2c(ncn2C)n(C)c1=O | 37 | 
24 | Cn1cnc2c1c(=O)n(CCCCCC(=O)O)c(=O)n2C |  | Activity (Lytechinus pictus [2]): 61%
25 | CC(O)Cn1cnc2c1c(=O)n(C)c(=O)n2C (stereo not drawn) [PROXYPHYLLINE] | 47 | 
26 | CC(=O)Cn1cnc2c1c(=O)n(C)c(=O)n2C | 65 | 
27 | CC(=O)CCCCCCCCn1cnc2c1c(=O)n(C)c(=O)n2C |  | Activity (Lytechinus pictus [2]): 62%
28 | C#CCn1c(=O)c2c(ncn2CCCC(C)=O)n(C)c1=O | 81 | 
29 | CC(=O)CCCCCCn1c(=O)c2c(ncn2C)n(C)c1=O | 76 | 
30 | CC(=O)CCCn1cnc2c1c(=O)n(CC(C)=O)c(=O)n2C | 6.7 | 
31 | CC(O)CCCCCn1cnc2c1c(=O)n(C)c(=O)n2C (stereo not drawn) | 105 | 
32 | CC(=O)CCCn1cnc2c1c(=O)n(C)c(=O)n2C | 60 | 
33 | Cn1c(=O)c2c(ncn2CCCCCCCCCCO)n(C)c1=O |  | Activity (Lytechinus pictus [2]): 113%
34 | CCOC(=O)CCCCCn1cnc2c1c(=O)n(C)c(=O)n2C |  | Activity (Lytechinus pictus [2]): 145%
35 | Cn1c(=O)c2ncn(C)c2n(C)c1=O |  | Potentiation [4]: 28.7%
36 | Cn1c(=O)c2c(ncn2CCCCCC(=O)O)n(C)c1=O |  | Activity (Lytechinus pictus [2]): 9.4%
37 | C=CCn1cnc2c1c(=O)n(C)c(=O)n2C | 100 | 
38 | CC(=O)Cn1c(=O)c2c(ncn2C)n(C)c1=O | 43 | 
39 | CC(=O)CCCCCn1c(=O)c2c(ncn2CCCCCC(C)=O)n(C)c1=O | 54 | 
40 | Cn1c(=O)c2c(ncn2CCO)n(C)c1=O [ETOFYLLINE] | 43 | 
41 | Cn1c(=O)c2c(ncn2C)n(C)c1=O [CAFFEINE] |  | Potentiation [5]: 100%; Activity [6]: 100%
42 | CC(=O)CCn1c(=O)c2c(ncn2C)n(C)c1=O | 46 | 
